Data published in ChEMBL document CHEMBL1629439, “High-throughput identification of antibacterials against methicillin-resistant Staphylococcus aureus (MRSA) and the transglycosylase” (Bioorg Med Chem, 2010).
Values after ≈ are worked out from the molar mass of the structure shown.

Experiments:
[1] = test system: Stenotrophomonas maltophilia; assay: Antimicrobial activity against Stenotrophomonas maltophilia ATCC 13637 after 18 to 24 hrs by alamar blue assay; format: functional; settings: Stenotrophomonas maltophilia, ATCC 13637; read-out: MIC
Outline: (§1)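 Broth microdilution per NCCLS in Mueller-Hinton broth, 8-point twofold dilutions, 384-well format. Exponential-phase cells at 5 × 10^5 cells/ml incubated with compound 18–24 h at 37 °C, then 20% Alamar blue added and fluorescence read. MIC90 taken as the lowest concentration preventing at least 90% bacterial growth.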

Escherichia coli = assay: Antimicrobial activity against Escherichia coli ATCC […] after 18 to 24 hrs by alamar blue assay; format: functional; settings: Escherichia coli; read-out: MIC; outline: as §1
Serratia marcescens = assay: Antimicrobial activity against Serratia marcescens ATCC 14756 after 18 to 24 hrs by alamar blue assay; format: functional; settings: Serratia marcescens, ATCC 14756; read-out: MIC; outline: as §1
Bacillus subtilis = assay: Antimicrobial activity against Bacillus subtilis ATCC 23857 after 18 to 24 hrs by alamar blue assay; format: functional; outline: as §1
[2] = test system: Mycolicibacterium smegmatis; assay: Antimicrobial activity against Mycobacterium smegmatis BCRC 11565 after 18 to 24 hrs by alamar blue assay; format: functional; settings: Mycolicibacterium smegmatis, BCRC 11565; read-out: MIC; outline: as §1
Staphylococcus aureus [3] = assay: Antimicrobial activity against methicillin-resistant Staphylococcus aureus ATCC 33592 after 18 to 24 hrs by alamar blue assay; format: functional; settings: Staphylococcus aureus, ATCC 33592; read-out: MIC
Outline: (§2)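 Broth microdilution per NCCLS standard, Mueller-Hinton broth, 8-point twofold dilutions; exponentially growing cells at 5 10^5 cells/ml with compound, 18–24 h at 37 C; 20% Alamar blue added, fluorescence read; MIC90 taken as lowest concentration preventing at least 90% growth.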

Staphylococcus aureus [4] = assay: Antimicrobial activity against Staphylococcus aureus ATCC 29213 after 18 to 24 hrs by alamar blue assay
Staphylococcus aureus [5] = assay: Antimicrobial activity against oxacillin- and methicillin-resistant Staphylococcus aureus isolate Sa-OXA-R2 after 18 to 24 hrs by alamar blue assay; format: functional; outline: as §2
Pseudomonas aeruginosa = assay: Antimicrobial activity against Pseudomonas aeruginosa ATCC 25619 after 18 to 24 hrs by alamar blue assay; format: functional; settings: Pseudomonas aeruginosa, ATCC 25619; read-out: MIC; outline: as §1
Staphylococcus aureus [6] = assay: Antimicrobial activity against methicillin-resistant Staphylococcus aureus isolate NTUH4722 after 18 to 24 hrs by alamar blue assay; format: functional; outline: as §2
Acinetobacter baumannii = assay: Antimicrobial activity against Acinetobacter baumannii ATCC 49139 after 18 to 24 hrs by alamar blue assay; format: functional; settings: Acinetobacter baumannii, ATCC 49139; read-out: MIC; outline: as §1

O=C(Nc1ccc(Cl)c(S(=O)(=O)Nc2cccc(Cl)c2)c1)c1ccc([N+](=O)[O-])o1
MIC [1]: 32 µg/mL (≈ 70.1 µM) | MIC (Escherichia coli): 256 µg/mL (≈ 561 µM) | MIC (Serratia marcescens): 32 µg/mL (≈ 70.1 µM) | MIC (Bacillus subtilis): 0.06 µg/mL (≈ 0.132 µM) | MIC [2]: 0.5 µg/mL (≈ 1.1 µM) | MIC (Staphylococcus aureus [3]): 1.5 µg/mL (≈ 3.29 µM) | MIC (Staphylococcus aureus [4]): 1.5 µg/mL (≈ 3.29 µM) | MIC (Staphylococcus aureus [5]): 1.5 µg/mL (≈ 3.29 µM) | MIC (Pseudomonas aeruginosa): 128 µg/mL (≈ 281 µM) | MIC (Staphylococcus aureus [6]): 1.5 µg/mL (≈ 3.29 µM) | MIC (Acinetobacter baumannii): 12 µg/mL (≈ 26.3 µM)

O=C(Nc1cccc2c1C(=O)NC2=O)c1ccc([N+](=O)[O-])o1
MIC [1]: 32 µg/mL (≈ 106 µM) | MIC (Escherichia coli): 256 µg/mL (≈ 850 µM) | MIC (Serratia marcescens): 32 µg/mL (≈ 106 µM) | MIC (Bacillus subtilis): 0.06 µg/mL (≈ 0.199 µM) | MIC [2]: 0.5 µg/mL (≈ 1.66 µM) | MIC (Staphylococcus aureus [3]): 1 µg/mL (≈ 3.32 µM) | MIC (Staphylococcus aureus [4]): 4 µg/mL (≈ 13.3 µM) | MIC (Staphylococcus aureus [5]): 2 µg/mL (≈ 6.64 µM) | MIC (Pseudomonas aeruginosa): 128 µg/mL (≈ 425 µM) | MIC (Staphylococcus aureus [6]): 2 µg/mL (≈ 6.64 µM) | MIC (Acinetobacter baumannii): 12 µg/mL (≈ 39.8 µM)

Cc1c(CC(=O)NCC(=O)O)c(=O)oc2c(C)c3occ(-c4ccc(Cl)cc4)c3cc12
MIC [1]: > 256 µg/mL | MIC (Escherichia coli): > 256 µg/mL | MIC (Serratia marcescens): > 256 µg/mL | MIC (Bacillus subtilis): > 64 µg/mL | MIC [2]: 1 µg/mL (≈ 2.27 µM) | MIC (Staphylococcus aureus [3]): 1.25 µg/mL (≈ 2.84 µM) | MIC (Staphylococcus aureus [4]): 1.25 µg/mL (≈ 2.84 µM) | MIC (Staphylococcus aureus [5]): 1.25 µg/mL (≈ 2.84 µM) | MIC (Pseudomonas aeruginosa): > 256 µg/mL | MIC (Staphylococcus aureus [6]): 1.25 µg/mL (≈ 2.84 µM) | MIC (Acinetobacter baumannii): > 256 µg/mL

O=C(Nc1cccc(C2=Nc3ccccc3C2)c1)c1ccc([N+](=O)[O-])o1
MIC [1]: 32 µg/mL (≈ 92.1 µM) | MIC (Escherichia coli): 256 µg/mL (≈ 737 µM) | MIC (Serratia marcescens): 32 µg/mL (≈ 92.1 µM) | MIC (Bacillus subtilis): 0.06 µg/mL (≈ 0.173 µM) | MIC [2]: 0.5 µg/mL (≈ 1.44 µM) | MIC (Staphylococcus aureus [3]): 0.25 µg/mL (≈ 0.72 µM) | MIC (Staphylococcus aureus [4]): 0.5 µg/mL (≈ 1.44 µM) | MIC (Staphylococcus aureus [5]): 0.5 µg/mL (≈ 1.44 µM) | MIC (Pseudomonas aeruginosa): 128 µg/mL (≈ 369 µM) | MIC (Staphylococcus aureus [6]): 0.5 µg/mL (≈ 1.44 µM) | MIC (Acinetobacter baumannii): 12 µg/mL (≈ 34.5 µM)

Cc1ccc(N2C(=O)c3ccc([N+](=O)[O-])c4c([N+](=O)[O-])ccc(c34)C2=O)cc1
MIC [1]: > 256 µg/mL | MIC (Escherichia coli): > 256 µg/mL | MIC (Serratia marcescens): > 256 µg/mL | MIC (Bacillus subtilis): 4 µg/mL (≈ 10.6 µM) | MIC [2]: 4 µg/mL (≈ 10.6 µM) | MIC (Staphylococcus aureus [3]): 2.5 µg/mL (≈ 6.63 µM) | MIC (Staphylococcus aureus [4]): 5 µg/mL (≈ 13.3 µM) | MIC (Staphylococcus aureus [5]): 2.5 µg/mL (≈ 6.63 µM) | MIC (Pseudomonas aeruginosa): > 256 µg/mL | MIC (Staphylococcus aureus [6]): 2.5 µg/mL (≈ 6.63 µM) | MIC (Acinetobacter baumannii): > 256 µg/mL

O=C(Nc1ccc2oc(-c3ccncc3)nc2c1)c1ccc([N+](=O)[O-])o1
MIC [1]: 32 µg/mL (≈ 91.4 µM) | MIC (Escherichia coli): 256 µg/mL (≈ 731 µM) | MIC (Serratia marcescens): 32 µg/mL (≈ 91.4 µM) | MIC (Bacillus subtilis): 0.06 µg/mL (≈ 0.171 µM) | MIC [2]: 0.5 µg/mL (≈ 1.43 µM) | MIC (Staphylococcus aureus [3]): 4 µg/mL (≈ 11.4 µM) | MIC (Staphylococcus aureus [4]): 2 µg/mL (≈ 5.71 µM) | MIC (Staphylococcus aureus [5]): > 4 µg/mL | MIC (Pseudomonas aeruginosa): 128 µg/mL (≈ 365 µM) | MIC (Staphylococcus aureus [6]): 2 µg/mL (≈ 5.71 µM) | MIC (Acinetobacter baumannii): 12 µg/mL (≈ 34.3 µM)

O=C(Nc1ccc(Cl)cc1)c1cc(Br)ccc1NS(=O)(=O)c1ccc(Cl)cc1
MIC [1]: > 256 µg/mL | MIC (Escherichia coli): > 256 µg/mL | MIC (Serratia marcescens): > 256 µg/mL | MIC (Bacillus subtilis): < 0.03 µg/mL | MIC [2]: > 64 µg/mL | MIC (Staphylococcus aureus [3]): 0.25 µg/mL (≈ 0.5 µM) | MIC (Staphylococcus aureus [4]): 0.25 µg/mL (≈ 0.5 µM) | MIC (Staphylococcus aureus [5]): 0.5 µg/mL (≈ 1 µM) | MIC (Pseudomonas aeruginosa): > 256 µg/mL | MIC (Staphylococcus aureus [6]): 0.25 µg/mL (≈ 0.5 µM) | MIC (Acinetobacter baumannii): > 256 µg/mL
